Activity calls are given as the source filed them.
What was measured:
[1] = molecular target: Proto-oncogene tyrosine-protein kinase ROS (Homo sapiens) (UniProt P08922); assay: Binding affinity to wild-type human partial length ROS1 (A1921 to N2240 residues) expressed in bacterial expression system assessed as remaining unbound target protein level at 1000 nM by Kinomescan method relative to control
[2] = molecular target: Ribosomal protein S6 kinase alpha-2 (Homo sapiens) (UniProt Q15349); assay: Binding affinity to wild-type human partial length C-terminal RSK3 kinase domain 2 (V403 to K700 residues) expressed in bacterial expression system assessed as remaining unbound target protein level at 1000 nM by Kinomescan method relative to control
Summary of the method: (§1)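 Profiled in a KINOMEscan binding panel with the inhibitor at a single concentration of 1 μM. Binding to each kinase was read out as percent of control, relative to a DMSO control. Strong binders were defined as those with a percent control value below 1.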

[3] = molecular target: Mitogen-activated protein kinase 12 (Homo sapiens) (UniProt P53778); assay: Binding affinity to wild-type human full length p38-gamma (M1 to L367 residues) expressed in mammalian expression system assessed as remaining unbound target protein level at 1000 nM by Kinomescan method relative to control
Summary of the method: (§2)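 KINOMEscan competition binding profile across a panel of 468 kinases and mutants, with the inhibitor tested at a single concentration of 1 μM. Binding is reported as percent of control, meaning signal relative to a DMSO control.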

[4] = molecular target: Serine/threonine-protein kinase OSR1 (Homo sapiens) (UniProt O95747); assay: Binding affinity to wild-type human full length OSR1 (M1 to S527 residues) expressed in mammalian expression system assessed as remaining unbound target protein level at 1000 nM by Kinomescan method relative to control
Summary of the method: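 Single-point competition binding screen across a panel of 468 kinases and mutants, with the inhibitor at 1 μM. Binding is read out as percent of a DMSO control, and targets below 1 percent control were classed as strong binders.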

[5] = molecular target: Dual specificity protein kinase CLK2 (Homo sapiens) (UniProt P49760); assay: Binding affinity to wild-type human partial length CLK2 (D144 to R498 residues) expressed in bacterial expression system assessed as remaining unbound target protein level at 1000 nM by Kinomescan method relative to control; summary of the method: as §2
[6] = molecular target: Serine/threonine-protein kinase pim-2 (Homo sapiens) (UniProt Q9P1W9); assay: Binding affinity to wild-type human partial length PIM2 (M1 to E291 residues) expressed in bacterial expression system assessed as remaining unbound target protein level at 1000 nM by Kinomescan method relative to control
[7] = molecular target: Cyclin-G-associated kinase (Homo sapiens) (UniProt O14976); assay: Binding affinity to wild-type human partial length GAK (G13 to Y338 residues) expressed in bacterial expression system assessed as remaining unbound target protein level at 1000 nM by Kinomescan method relative to control
[8] = molecular target: Serine/threonine-protein kinase PRP4 homolog (Homo sapiens) (UniProt Q13523); assay: Binding affinity to wild-type human partial length PRP4 (D657 to I1007 residues) expressed in bacterial expression system assessed as remaining unbound target protein level at 1000 nM by Kinomescan method relative to control
[9] = molecular target: Serine/threonine-protein kinase tousled-like 1 (Homo sapiens) (UniProt Q9UKI8); assay: Binding affinity to wild-type human partial length TLK1 (K447 to A754 residues) expressed in bacterial expression system assessed as remaining unbound target protein level at 1000 nM by Kinomescan method relative to control
[10] = molecular target: Fibroblast growth factor receptor 4 (Homo sapiens) (UniProt P22455); assay: Binding affinity to wild-type human partial length FGFR4 (G402 to E713 residues) expressed in bacterial expression system assessed as remaining unbound target protein level at 1000 nM by Kinomescan method relative to control
[11] = molecular target: Hormonally up-regulated neu tumor-associated kinase (Homo sapiens) (UniProt P57058); assay: Binding affinity to wild-type human partial length HUNK (A31 to K354 residues) expressed in bacterial expression system assessed as remaining unbound target protein level at 1000 nM by Kinomescan method relative to control
Summary of the method: (§3)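 KINOMEscan binding panel of 468 kinases/mutants. Inhibitor was tested at a single concentration of 1 μM. Binding is reported as percent of control, defined relative to a DMSO control.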

[12] = molecular target: MAP kinase-interacting serine/threonine-protein kinase 2 (Homo sapiens) (UniProt Q9HBH9); assay: Binding affinity to wild-type human partial length MKNK2 (G63 to S388 residues) expressed in mammalian expression system assessed as remaining unbound target protein level at 1000 nM by Kinomescan method relative to control
[13] = Cmax in beagle dog at 10 mg/kg, po by LC-MS/MS analysis; type: ADME, organism-based, Canis lupus familiaris; parameters: dose 10 mg/kg, route oral; settings: in vivo
[14] = molecular target: Fibroblast growth factor receptor 3 (Homo sapiens) (UniProt P22607); assay: Binding affinity to wild-type human partial length FGFR3 (R442 to S771 residues) expressed in bacterial expression system assessed as remaining unbound target protein level at 1000 nM by Kinomescan method relative to control
[15] = molecular target: Dual specificity mitogen-activated protein kinase kinase 5 (Homo sapiens) (UniProt Q13163); assay: Binding affinity to wild-type human partial length MEK5 (L98 to P448 residues) expressed in mammalian expression system assessed as remaining unbound target protein level at 1000 nM by Kinomescan method relative to control; summary of the method: as §3
[16] = molecular target: Serine/threonine-protein kinase 24 (Homo sapiens) (UniProt Q9Y6E0); assay: Binding affinity to wild-type human partial length MST3 (A30 to S311 residues) expressed in bacterial expression system assessed as remaining unbound target protein level at 1000 nM by Kinomescan method relative to control
[17] = Antiproliferative activity against Chinese hamster CHL cells after 72 hrs by Celltiter-Glo assay; settings: Cricetulus griseus
[18] = molecular target: Calcium/calmodulin-dependent protein kinase type IV (Homo sapiens) (UniProt Q16566); assay: Binding affinity to wild-type human partial length CAMK4 (A22 to A322 residues) expressed in bacterial expression system assessed as remaining unbound target protein level at 1000 nM by Kinomescan method relative to control; summary of the method: as §1
[19] = Tmax in beagle dog at 10 mg/kg, po by LC-MS/MS analysis; type: ADME, organism-based, Canis lupus familiaris; settings: in vivo
[20] = Apparent volume of distribution in beagle dog at 2 mg/kg, iv by LC-MS/MS analysis; type: ADME, organism-based, Canis lupus familiaris; settings: in vivo, read-out: Vz
Summary of the method: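 Non-compartmental PK. Male SD rats 190-210 g, mice and beagle dogs acclimatized one week, fasted 12 h with water, split into iv and po groups (mice 48, rats 6, dogs 6). iv 3/3/2 mg/kg (mice/rats/dogs); po 10/20/10 mg/kg; vehicle DMSO in 5% glucose water. Blood at 2 or 5 to 720 min; plasma protein-precipitated with methanol, caffeine internal standard, LC-MS/MS.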

[21] = molecular target: Dual specificity protein kinase TTK (Homo sapiens) (UniProt P33981); assay: Binding affinity to wild-type human partial length TTK (N505 to V798 residues) expressed in bacterial expression system assessed as remaining unbound target protein level at 1000 nM by Kinomescan method relative to control
Homo sapiens = species on record: Homo sapiens; assay: Induction of apoptosis in human MEC1 cells assessed as decrease in XIAP level up to 3 uM after 2 hrs by immunoblotting analysis; type: functional, cell-based

Sequence of MAP kinase-interacting serine/threonine-protein kinase 2 (Homo sapiens) (Q9HBH9 whole entry, looked up, the tested form may be a part): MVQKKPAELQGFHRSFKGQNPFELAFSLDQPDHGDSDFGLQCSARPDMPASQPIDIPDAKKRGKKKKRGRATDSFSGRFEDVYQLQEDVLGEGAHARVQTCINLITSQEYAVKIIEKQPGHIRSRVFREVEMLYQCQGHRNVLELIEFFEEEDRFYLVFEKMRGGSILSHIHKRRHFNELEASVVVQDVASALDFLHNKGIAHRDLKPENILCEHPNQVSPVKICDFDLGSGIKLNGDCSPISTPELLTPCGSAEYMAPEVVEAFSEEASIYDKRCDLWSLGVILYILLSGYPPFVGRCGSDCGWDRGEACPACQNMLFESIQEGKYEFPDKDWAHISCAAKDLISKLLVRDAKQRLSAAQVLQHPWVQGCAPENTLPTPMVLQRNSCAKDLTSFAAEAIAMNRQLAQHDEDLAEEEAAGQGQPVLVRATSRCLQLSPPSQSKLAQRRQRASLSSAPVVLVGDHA
Sequence of Mitogen-activated protein kinase 12 (Homo sapiens) (P53778 whole entry, the tested form may be a part): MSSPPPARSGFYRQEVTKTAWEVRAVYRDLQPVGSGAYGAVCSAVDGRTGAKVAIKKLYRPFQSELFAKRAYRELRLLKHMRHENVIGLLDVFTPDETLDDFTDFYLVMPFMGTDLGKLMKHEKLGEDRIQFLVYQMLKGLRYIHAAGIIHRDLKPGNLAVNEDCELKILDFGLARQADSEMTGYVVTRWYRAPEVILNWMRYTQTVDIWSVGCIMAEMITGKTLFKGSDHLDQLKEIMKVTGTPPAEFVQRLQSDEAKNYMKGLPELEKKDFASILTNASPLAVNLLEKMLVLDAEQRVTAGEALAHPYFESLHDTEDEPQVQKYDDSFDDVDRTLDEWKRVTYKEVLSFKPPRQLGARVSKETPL
Sequence of Dual specificity protein kinase TTK (Homo sapiens) (P33981 whole entry, the tested form may be a part): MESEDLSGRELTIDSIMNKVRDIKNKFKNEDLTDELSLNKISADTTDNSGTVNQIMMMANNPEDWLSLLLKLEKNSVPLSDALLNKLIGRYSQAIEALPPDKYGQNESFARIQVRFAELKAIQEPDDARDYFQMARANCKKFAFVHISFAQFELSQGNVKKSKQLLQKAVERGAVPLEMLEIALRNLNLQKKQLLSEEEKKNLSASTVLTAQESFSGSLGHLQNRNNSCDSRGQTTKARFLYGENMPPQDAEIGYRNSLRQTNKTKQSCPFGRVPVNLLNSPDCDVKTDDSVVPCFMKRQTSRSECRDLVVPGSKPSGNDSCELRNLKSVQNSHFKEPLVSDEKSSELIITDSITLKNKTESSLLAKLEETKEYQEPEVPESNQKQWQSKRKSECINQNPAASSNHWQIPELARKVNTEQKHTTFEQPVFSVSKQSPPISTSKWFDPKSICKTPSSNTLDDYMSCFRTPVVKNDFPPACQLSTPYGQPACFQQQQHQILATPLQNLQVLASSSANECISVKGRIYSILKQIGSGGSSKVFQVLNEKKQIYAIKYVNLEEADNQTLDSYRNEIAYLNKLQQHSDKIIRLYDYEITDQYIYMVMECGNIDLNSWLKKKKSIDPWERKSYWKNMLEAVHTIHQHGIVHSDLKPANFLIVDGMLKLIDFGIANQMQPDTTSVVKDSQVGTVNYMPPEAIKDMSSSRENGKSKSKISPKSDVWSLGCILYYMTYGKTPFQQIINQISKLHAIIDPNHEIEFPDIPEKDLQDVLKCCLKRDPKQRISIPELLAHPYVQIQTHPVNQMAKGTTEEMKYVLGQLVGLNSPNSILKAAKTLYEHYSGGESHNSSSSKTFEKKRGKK
Sequence of Serine/threonine-protein kinase pim-2 (Homo sapiens) (Q9P1W9 whole entry, looked up, the tested form may be a part): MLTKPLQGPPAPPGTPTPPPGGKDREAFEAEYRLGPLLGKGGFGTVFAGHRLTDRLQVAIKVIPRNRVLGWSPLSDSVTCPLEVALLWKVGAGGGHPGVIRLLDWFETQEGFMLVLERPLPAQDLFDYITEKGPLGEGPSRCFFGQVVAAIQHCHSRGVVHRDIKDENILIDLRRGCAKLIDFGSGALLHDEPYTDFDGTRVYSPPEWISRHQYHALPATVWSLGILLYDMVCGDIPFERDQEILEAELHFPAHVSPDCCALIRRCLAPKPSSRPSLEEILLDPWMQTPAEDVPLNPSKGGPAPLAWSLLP
Sequence of Ribosomal protein S6 kinase alpha-2 (Homo sapiens) (Q15349 whole entry, the tested form may be a part): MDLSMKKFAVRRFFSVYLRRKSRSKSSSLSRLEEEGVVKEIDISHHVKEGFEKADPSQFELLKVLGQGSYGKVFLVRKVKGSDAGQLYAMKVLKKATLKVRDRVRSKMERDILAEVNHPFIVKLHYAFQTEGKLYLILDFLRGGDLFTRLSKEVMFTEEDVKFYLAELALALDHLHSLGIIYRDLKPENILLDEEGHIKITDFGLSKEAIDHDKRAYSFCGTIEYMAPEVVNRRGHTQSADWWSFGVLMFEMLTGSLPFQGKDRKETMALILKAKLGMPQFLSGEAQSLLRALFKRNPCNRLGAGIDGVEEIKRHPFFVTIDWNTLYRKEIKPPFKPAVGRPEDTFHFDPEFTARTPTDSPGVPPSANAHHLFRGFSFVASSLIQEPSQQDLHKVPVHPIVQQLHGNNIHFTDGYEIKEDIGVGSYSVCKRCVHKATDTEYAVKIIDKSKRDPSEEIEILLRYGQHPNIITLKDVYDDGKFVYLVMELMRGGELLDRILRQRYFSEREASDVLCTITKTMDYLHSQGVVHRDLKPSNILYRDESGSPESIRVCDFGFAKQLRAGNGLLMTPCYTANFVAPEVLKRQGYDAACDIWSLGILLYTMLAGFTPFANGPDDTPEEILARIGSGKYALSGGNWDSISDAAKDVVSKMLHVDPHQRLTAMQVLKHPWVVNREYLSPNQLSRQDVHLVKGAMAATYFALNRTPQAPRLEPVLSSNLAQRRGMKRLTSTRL
Sequence of Dual specificity mitogen-activated protein kinase kinase 5 (Homo sapiens) (Q13163 whole entry, the tested form may be a part): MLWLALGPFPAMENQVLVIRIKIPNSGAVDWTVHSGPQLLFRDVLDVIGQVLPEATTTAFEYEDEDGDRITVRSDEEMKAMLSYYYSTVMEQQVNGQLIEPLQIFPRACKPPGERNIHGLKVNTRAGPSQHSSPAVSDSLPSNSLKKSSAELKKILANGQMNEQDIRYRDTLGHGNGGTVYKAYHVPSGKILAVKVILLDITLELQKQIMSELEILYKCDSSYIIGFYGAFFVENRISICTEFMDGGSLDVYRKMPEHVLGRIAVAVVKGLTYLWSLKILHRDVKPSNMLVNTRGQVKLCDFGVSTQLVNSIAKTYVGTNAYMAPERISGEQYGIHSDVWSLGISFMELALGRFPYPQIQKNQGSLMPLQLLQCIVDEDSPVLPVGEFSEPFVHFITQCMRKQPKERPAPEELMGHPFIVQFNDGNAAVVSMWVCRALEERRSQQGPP
Sequence of Serine/threonine-protein kinase 24 (Homo sapiens) (Q9Y6E0 whole entry, looked up, the tested form may be a part): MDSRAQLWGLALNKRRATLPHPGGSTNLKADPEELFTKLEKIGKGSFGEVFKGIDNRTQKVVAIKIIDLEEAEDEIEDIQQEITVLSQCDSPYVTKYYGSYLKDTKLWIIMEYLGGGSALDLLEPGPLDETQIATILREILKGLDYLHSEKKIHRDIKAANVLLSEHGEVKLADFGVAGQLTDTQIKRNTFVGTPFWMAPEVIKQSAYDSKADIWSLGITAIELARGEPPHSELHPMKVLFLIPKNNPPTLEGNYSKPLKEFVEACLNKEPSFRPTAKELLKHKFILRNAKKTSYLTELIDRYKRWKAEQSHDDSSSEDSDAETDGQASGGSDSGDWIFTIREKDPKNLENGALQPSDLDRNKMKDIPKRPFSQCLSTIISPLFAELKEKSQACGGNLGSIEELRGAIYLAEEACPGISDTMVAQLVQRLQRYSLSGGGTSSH
Sequence of Serine/threonine-protein kinase PRP4 homolog (Homo sapiens) (Q13523 whole entry, the tested form may be a part): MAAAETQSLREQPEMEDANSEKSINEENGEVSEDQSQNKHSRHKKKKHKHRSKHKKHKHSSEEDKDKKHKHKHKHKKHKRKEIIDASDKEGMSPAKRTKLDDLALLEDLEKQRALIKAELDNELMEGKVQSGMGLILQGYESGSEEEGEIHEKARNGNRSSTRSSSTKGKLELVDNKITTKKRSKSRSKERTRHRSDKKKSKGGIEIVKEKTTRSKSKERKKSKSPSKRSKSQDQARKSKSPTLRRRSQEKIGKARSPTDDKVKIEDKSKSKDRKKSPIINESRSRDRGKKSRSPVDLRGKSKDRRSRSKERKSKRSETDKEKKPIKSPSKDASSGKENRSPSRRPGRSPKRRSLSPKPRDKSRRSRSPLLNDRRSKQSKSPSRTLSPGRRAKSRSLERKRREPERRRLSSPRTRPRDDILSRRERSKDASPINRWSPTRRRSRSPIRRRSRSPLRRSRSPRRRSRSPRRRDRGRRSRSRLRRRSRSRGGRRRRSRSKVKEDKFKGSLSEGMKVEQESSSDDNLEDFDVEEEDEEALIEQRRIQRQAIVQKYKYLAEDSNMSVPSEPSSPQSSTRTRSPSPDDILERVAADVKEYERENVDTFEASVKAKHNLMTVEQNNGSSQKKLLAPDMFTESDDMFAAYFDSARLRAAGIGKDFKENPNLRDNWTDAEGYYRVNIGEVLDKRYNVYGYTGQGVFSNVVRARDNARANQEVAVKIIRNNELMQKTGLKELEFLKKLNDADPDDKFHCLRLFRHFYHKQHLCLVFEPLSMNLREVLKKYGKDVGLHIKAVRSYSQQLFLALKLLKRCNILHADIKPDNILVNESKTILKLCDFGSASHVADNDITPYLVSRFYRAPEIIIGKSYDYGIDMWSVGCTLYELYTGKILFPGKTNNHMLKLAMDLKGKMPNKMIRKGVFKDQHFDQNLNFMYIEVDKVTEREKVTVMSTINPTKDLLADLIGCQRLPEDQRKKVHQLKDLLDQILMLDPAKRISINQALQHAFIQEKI

**Q.** Which Activity [1] does the source give for `COCCN[C@H]1CC[C@H](Nc2cc(-c3csc(NCC4(C#N)CCOCC4)n3)c(Cl)cn2)CC1` here?
**A.** 81%

**Q.** What about the Activity [2] of the same compound?
**A.** 92%

**Q.** And the Activity [3]?
**A.** 99%

**Q.** And the Activity [4]?
**A.** 100%

**Q.** What about the Activity [5] of the same compound?
**A.** 38%

**Q.** And the Activity [6]?
**A.** 53%

**Q.** And the Activity [7]?
**A.** 100%

**Q.** What about the Activity [8] of the same compound?
**A.** 100%

**Q.** And the Activity [9]?
**A.** 81%

**Q.** And the Activity [10]?
**A.** 100%

**Q.** And the Activity [11]?
**A.** 81%

**Q.** And the Activity [12]?
**A.** 97%

**Q.** And the Cmax [13]?
**A.** 771 ng/mL

**Q.** What about the Activity [14] of the same compound?
**A.** 89%

**Q.** What about the Activity [15] of the same compound?
**A.** 81%

**Q.** And the Activity [16]?
**A.** 90%

**Q.** And the GI50 [17]?
**A.** 1200 nM

**Q.** What about the Activity [18] of the same compound?
**A.** 100%

**Q.** And the Tmax [19]?
**A.** 1.33 h

**Q.** And the Vd [20]?
**A.** 12.8 L/kg

**Q.** And the Activity [21]?
**A.** 86%

**Q.** And the Activity (Homo sapiens)?
**A.** inactive
